Measurements taken from ChEMBL document CHEMBL1158705, “Dihydrochalcones from the leaves of Pieris japonica” (2005).

Assays:
[1] = Inhibition of concanavalin A-induced mouse T cells proliferation assessed as [3H]TdR incorporation at 1 uM […]; assay type: functional, T-cell
Summary of the method: (§1)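 Mouse spleen cells (4 × 10^6/well) were cultured with test compound plus a selective stimulus: concanavalin A at 5 µg/mL for T cells, or E. coli LPS for B cells. Incubation was 48 h at 37 °C in 5% CO2, with a 0.25 µCi/well 3H-thymidine pulse over the final 6 h. Incorporated radioactivity was read by liquid scintillation, as the mean of triplicates, with Student t-test versus control.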

[2] = Inhibition of concanavalin A-induced mouse T cells proliferation assessed as [3H]TdR incorporation at 0.1 uM […]; assay type: functional, T-cell; summary of the method: as §1
[3] = Inhibition of LPS-induced mouse B cells proliferation assessed as [3H]TdR incorporation at 10 uM […]; assay type: functional; summary of the method: as §1
[4] = Inhibition of LPS-induced mouse B cells proliferation assessed as [3H]TdR incorporation at 1 uM […]; assay type: functional; summary of the method: as §1
[5] = Inhibition of LPS-induced mouse B cells proliferation assessed as [3H]TdR incorporation at 0.1 uM […]; assay type: functional; summary of the method: as §1
[6] = Inhibition of concanavalin A-induced mouse T cells proliferation assessed as [3H]TdR incorporation at 10 uM […]; assay type: functional, T-cell; summary of the method: as §1

SMILES | Activity [1] [cpm] | Activity [2] [cpm] | Activity [3] [cpm] | Activity [4] [cpm] | Activity [5] [cpm] | Activity [6] [cpm]
COc1c(O[C@@H]2O[C@H](CO)[C@@H](O)[C@H](O)[C@H]2O)cc(C(=O)CCc2ccc(O)cc2)cc1O[C@@H]1O[C@H](CO)[C@@H](O)[C@H](O)[C@H]1O | 74100 | 84800 | 24600 | 22800 | 30900 | 74100
COc1cc(O)c(C(=O)CCc2ccc(O)c(O)c2)c(O[C@@H]2O[C@H](CO)[C@@H](O)[C@H](O)[C@H]2O)c1 | 71400 | 66700 | 24000 | 22100 | 22200 | 33000
COc1cc(O)c(C(=O)CCc2ccc(O)cc2)c(O[C@@H]2O[C@H](CO)[C@@H](O)C(=O)[C@H]2O)c1 | 26700 | 38300 | 16400 | 35000 | 34200 | 32000
COc1cc(O)c(C(=O)CCc2ccc(O)cc2)c(O[C@@H]2O[C@H](CO)[C@@H](O)[C@H](O)[C@H]2OC(C)=O)c1 | 81600 | 83300 | 29800 | 45000 | 46600 | 70100
COc1cc(O)c(C(=O)CCc2ccc(O)cc2)c(O)c1 [ASEBOGENIN] | 80300 | 79300 | 34100 | 28300 | 32500 | 58400
COc1cc(O)c(C(=O)CCc2ccc(O)cc2)c(O[C@@H]2O[C@H](CO)[C@@H](O)[C@H](O)[C@H]2O)c1 [ASEBOTIN] | 87200 | 89800 | 35200 | 40700 | 47400 | 79600
O=C(CCc1ccc(O)cc1)c1c(O)cc(O)cc1O [PHLORETIN] | 75700 | 63900 | 30700 | 29300 | 32700 | 69400
O=C(CCc1ccc(O)cc1)c1c(O)cc(O)cc1O[C@@H]1O[C@H](CO)[C@@H](O)[C@H](O)[C@H]1O [PHLORIZIN] | 35500 | 36100 | 30500 | 32400 | 33000 | 33000
COc1cc(O)c(C(=O)CCc2ccc(O)cc2)c(O)c1Cc1c(OC)cc(O)c(C(=O)CCc2ccc(O)cc2)c1O [PIEROTIN A] | 75000 | 75400 | 36500 | 32700 | 38100 | 22600
COc1cc(O)c(C(=O)CCc2ccc(O)cc2)c2oc3cc(O)c(O)cc3c12 [PIEROTIN B] | 59000 | 76200 | 3940 | 28600 | 22800 | 10800
